Laboratory results: ChEMBL document CHEMBL5055621, “Synthesis and Characterization of the Novel Rodent-Active and CNS-Penetrant P2X7 Receptor Antagonist Lu AF27139” (J Med Chem, 2021)

Columns and labels:
[1] = biological target: T1, P2X purinoceptor 7 (Homo sapiens, UniProt Q99572); test: Displacement of [3H]-A-804598 from human P2X7 receptor expressed in HEK293 cell membrane by in vitro binding assay; type: cell membranes
T1 sequence (Q99572 whole entry): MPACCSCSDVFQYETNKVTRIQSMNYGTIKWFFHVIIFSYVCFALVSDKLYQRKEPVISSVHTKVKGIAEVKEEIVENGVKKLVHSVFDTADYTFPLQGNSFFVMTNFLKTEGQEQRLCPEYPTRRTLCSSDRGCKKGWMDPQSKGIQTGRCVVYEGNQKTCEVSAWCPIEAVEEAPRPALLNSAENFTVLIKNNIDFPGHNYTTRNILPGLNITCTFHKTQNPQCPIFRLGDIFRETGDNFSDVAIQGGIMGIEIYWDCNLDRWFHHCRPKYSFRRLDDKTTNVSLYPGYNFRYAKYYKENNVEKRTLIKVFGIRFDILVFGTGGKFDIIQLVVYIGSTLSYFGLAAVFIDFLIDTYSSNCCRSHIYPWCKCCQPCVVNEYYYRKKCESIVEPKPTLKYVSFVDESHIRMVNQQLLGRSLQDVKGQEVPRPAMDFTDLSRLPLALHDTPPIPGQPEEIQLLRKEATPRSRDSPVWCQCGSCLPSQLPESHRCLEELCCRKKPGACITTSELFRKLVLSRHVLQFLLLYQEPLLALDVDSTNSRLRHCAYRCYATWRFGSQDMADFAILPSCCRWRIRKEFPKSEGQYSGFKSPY

[2] = Free plasma concentration in rat at 3 mg/kg, po after 2 hrs by ex vivo equilibrium dialysis; type: ADME, organism-based
Outline: (§1)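 Male Sprague–Dawley rats were dosed orally at 1–100 mg/kg, and total plasma concentration was measured at 1 and 2 h. This was multiplied by fraction unbound from ex vivo equilibrium dialysis; mean ± SEM, n = 3 animals.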

[3] = Free plasma concentration in rat at 100 mg/kg, po after 1 hr by ex vivo equilibrium dialysis; type: ADME, organism-based; outline: as §1
[4] = AUC (0 to 8 hr) in male rat at 150 mg/kg, po after 7 days; type: ADME, organism-based; set-up: time 7 day, dose 150 mg/kg, route po; settings: in vivo
Outline: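 Oral dosing in male Sprague-Dawley rats (150−200 g, 7-day acclimation, standard housing) in a 7-day exploratory toxicology study.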

[5] = biological target: T2, P2X purinoceptor 7 (Mus musculus, UniProt Q9Z1M0); test: Antagonist activity at mouse P2X7 receptor expressed in HEK293 cells assessed as inhibition of BzATP-induced calcium-flux measured after 60 mins by FLIPR analysis; type: cell-based
T2 sequence (Q9Z1M0 whole entry): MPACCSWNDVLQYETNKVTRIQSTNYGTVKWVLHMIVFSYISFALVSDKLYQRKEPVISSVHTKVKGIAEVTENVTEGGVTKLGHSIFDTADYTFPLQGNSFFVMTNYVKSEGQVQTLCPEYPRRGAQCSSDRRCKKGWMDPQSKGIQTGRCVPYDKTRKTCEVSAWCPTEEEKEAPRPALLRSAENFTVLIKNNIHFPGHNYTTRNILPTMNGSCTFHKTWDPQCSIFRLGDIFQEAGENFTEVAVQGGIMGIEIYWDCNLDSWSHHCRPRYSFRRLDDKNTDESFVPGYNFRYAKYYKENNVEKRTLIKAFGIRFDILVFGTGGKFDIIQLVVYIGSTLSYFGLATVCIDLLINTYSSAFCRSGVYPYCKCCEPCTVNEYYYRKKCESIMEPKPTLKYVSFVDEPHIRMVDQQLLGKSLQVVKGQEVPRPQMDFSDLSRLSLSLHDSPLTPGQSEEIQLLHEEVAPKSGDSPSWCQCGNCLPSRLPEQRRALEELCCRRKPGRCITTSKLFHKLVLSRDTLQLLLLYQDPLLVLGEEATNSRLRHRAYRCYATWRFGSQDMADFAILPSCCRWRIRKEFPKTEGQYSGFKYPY
Outline: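 Stable rat or mouse P2X7 HEK293 cells in HBSS/20 mM HEPES/2.5 mM probenecid/0.05% BSA, pH 7.4, were loaded with Fluo-4 NW (37 °C 30 min, RT 30 min). After 30 min at RT, calcium fluorescence was read by FLIPR; n ≥ 3.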

- Ki [1]: 55 nM
- Cp(f) [2]: 91.4 nM
- Cp(f) [3]: 1460 nM
- AUC at 168 h [4]: 210 µM·h
- IC50 [5]: 22 nM
SMILES: O=C(NC[C@H](c1ccc(Cl)cc1)N1CCOCC1)c1sc(-c2ncccn2)nc1C(F)(F)F
